Assay [1] has as its target T1, Hormone-sensitive lipase (Homo sapiens) (UniProt Q05469).
T1 sequence (whole entry): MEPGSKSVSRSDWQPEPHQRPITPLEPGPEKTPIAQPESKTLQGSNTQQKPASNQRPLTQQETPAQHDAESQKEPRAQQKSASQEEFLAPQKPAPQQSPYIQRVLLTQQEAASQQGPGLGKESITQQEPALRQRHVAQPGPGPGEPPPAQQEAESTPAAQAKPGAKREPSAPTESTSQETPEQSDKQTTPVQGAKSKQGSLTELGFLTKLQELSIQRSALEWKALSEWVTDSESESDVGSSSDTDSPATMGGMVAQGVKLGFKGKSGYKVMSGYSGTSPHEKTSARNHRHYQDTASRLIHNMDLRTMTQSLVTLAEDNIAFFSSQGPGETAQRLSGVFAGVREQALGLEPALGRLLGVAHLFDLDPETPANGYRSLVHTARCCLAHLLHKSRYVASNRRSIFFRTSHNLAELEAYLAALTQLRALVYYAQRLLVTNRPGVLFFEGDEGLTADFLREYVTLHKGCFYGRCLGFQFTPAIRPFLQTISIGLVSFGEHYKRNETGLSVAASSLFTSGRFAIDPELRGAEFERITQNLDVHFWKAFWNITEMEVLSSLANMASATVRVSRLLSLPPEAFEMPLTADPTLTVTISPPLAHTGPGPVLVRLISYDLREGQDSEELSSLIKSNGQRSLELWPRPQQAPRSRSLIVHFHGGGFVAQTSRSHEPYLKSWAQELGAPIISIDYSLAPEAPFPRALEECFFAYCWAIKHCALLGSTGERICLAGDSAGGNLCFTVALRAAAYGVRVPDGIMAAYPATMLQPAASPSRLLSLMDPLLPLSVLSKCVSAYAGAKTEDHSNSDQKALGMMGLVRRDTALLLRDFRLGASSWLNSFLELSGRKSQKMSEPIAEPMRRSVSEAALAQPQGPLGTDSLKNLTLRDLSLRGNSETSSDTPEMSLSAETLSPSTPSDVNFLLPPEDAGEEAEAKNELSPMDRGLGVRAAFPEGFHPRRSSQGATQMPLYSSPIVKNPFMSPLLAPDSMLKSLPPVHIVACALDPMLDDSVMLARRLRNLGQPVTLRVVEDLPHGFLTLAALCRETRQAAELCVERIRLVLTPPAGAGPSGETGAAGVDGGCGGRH
Description: Inhibition of recombinant human hormone sensitive lipase (HSL). On the set-up: concentration or dose not given beside the values. The conditions noted are these: concentration not given here. A digest of the protocol:
(§1)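 Purified recombinant human HSL (specific activity 2.6 U/mg protein) with triolein substrate. Activity measured at 37 °C as ³H-oleic acid release over time from a ³H-trioleoylglycerol emulsion stabilized with phospholipids. Bovine serum albumin served as fatty acid acceptor.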

Assay [2] addresses T2, Hormone-sensitive lipase (Homo sapiens, UniProt Q05469).
T2 sequence (Q05469 whole entry): T1 sequence (whole entry)
The assay can be described thus: Inhibition of human recombinant hormone sensitive lipase. A digest of the protocol: as §1

Inhibition and IC50 data for 28 compounds are collected here from ChEMBL document CHEMBL1137968, “Carbazates as potent inhibitors of hormone-sensitive lipase” (Bioorg Med Chem Lett, 2004).

Usually inhibition stands for the share of the control response that was lost under treatment. Take `O=C(NN1CCc2ccccc2C1)OCc1ccccc1`: the inhibition in assay [1] is 4%.
As to `CN(C(=O)Oc1ccc(Cl)cc1)N1CCc2ccccc2C1`, the inhibition in assay [1] stood at 2%.
On to `O=C(NN1CCc2ccccc2C1)Oc1c(Cl)cccc1Cl`, for which the inhibition in assay [1] is 3%.
Usually IC50 stands for the concentration at which inhibition is half-maximal. `O=C(NN1CCOCC1)Oc1ccc(Cl)cc1`: in assay [2], the half-inhibitory concentration (IC50) is 184 nM. The inhibition in assay [1] was 99%.
Consider `CCOC(=O)NN1CCc2ccccc2C1`, for which, in assay [1], the inhibition was 9%.
As for `O=C(NN1CCCCC1)Oc1ccc(Cl)cc1`, in assay [1], the inhibition is 99%.
For `O=C(NN1CCCC1)Oc1ccc(Cl)cc1`, the IC50 in assay [2] is 24 nM. Moreover, the inhibition in assay [1] was found to be 100%.
For the compound `CC(C)(C)OC(=O)NN1CCc2ccccc2C1`, the inhibition in assay [1] came out at 8%.
As for `CC1Cc2ccccc2CN1NC(=O)Oc1ccc(Cl)cc1` (stereo unspecified), in assay [2], the concentration for half-maximal inhibition (IC50) stood at 35 nM. Further, the inhibition in assay [1] amounted to 99%.
For `O=C(NN1CCc2ccccc2C1)Oc1ccc(C(=O)c2ccccc2)cc1`, the inhibition in assay [1] was found to be 21%.
On the same count and under the same terms, to `O=C(NN1CCc2ccccc2C1)Oc1ccc(Cl)cc1` belongs 98%.
In the case of `CCCC(=O)Nc1ccc(OC(=O)NN2CCOCC2)cc1`, the concentration for half-maximal inhibition (IC50) in assay [2] was 3200 nM. Also, the inhibition in assay [1] came to 84%.
Turning to `COC(=O)c1ccc(OC(=O)NN2CCc3ccccc3C2)cc1`, in assay [1], the inhibition was determined as 57%.
For the compound `CC(=O)Nc1ccc(OC(=O)NN2CCc3ccccc3C2)cc1`, the inhibition in assay [1] is 7%.
In the case of `CCOC(=O)Cc1ccc(OC(=O)NN2CCOCC2)cc1`, the IC50 in assay [2] was found to be 138 nM. In addition, the inhibition in assay [1] turned out to be 99%.
With `CC(C)(C)C1CCC(C(=O)Nc2ccc(OC(=O)NN3CCOCC3)cc2)CC1` (stereo unspecified), the IC50 in assay [2] was determined as 1 nM. The inhibition in assay [1] was 100%.
Take `O=C(NN1CCc2ccccc2C1)Oc1ccc(Cc2ccccc2)cc1`: in assay [2], the half-inhibitory concentration (IC50) came out at 97 nM. Moreover, the inhibition in assay [1] amounted to 97%.
Consider `O=C(NN1CCOCC1)Oc1ccc(NC(=O)C2CCCCC2)cc1`, for which the half-inhibitory concentration (IC50) in assay [2] is 10 nM. Moreover, the inhibition in assay [1] worked out at 99%.
Turning to `CC(=O)Nc1ccc(OC(=O)NN2CCOCC2)cc1`, the inhibition in assay [1] is 20%.
Take `COc1ccccc1OC(=O)NN1CCc2ccccc2C1`: the inhibition in assay [1] turned out to be 76%.
On to `CC(C)(C)OC(=O)Nc1ccc(OC(=O)NN2CCc3ccccc3C2)cc1`, for which, in assay [1], the inhibition is 98%.
`CN1CCN(NC(=O)Oc2ccc(Cl)cc2)CC1`: the half-inhibitory concentration (IC50) in assay [2] was 515 nM. Also, the inhibition in assay [1] was determined as 98%.
On to `O=C(NN1CCc2ccccc2C1)Oc1ccccc1`, for which the half-maximal inhibitory concentration (IC50) in assay [2] came to 205 nM.
As for `O=C(Cc1ccc(OC(=O)NN2CCOCC2)cc1)OCc1ccccc1`, the half-maximal inhibitory concentration (IC50) in assay [2] was determined as 5 nM. Moreover, the inhibition in assay [1] came to 100%.
The matching figures for `COC(=O)Cc1ccc(OC(=O)NN2CCOCC2)cc1`: 716 nM and 95%.
Regarding `COc1ccc(OC(=O)NN2CCc3ccccc3C2)cc1`, the inhibition in assay [1] amounted to 97%.
Take `CC(C)(C)CC(=O)Nc1ccc(OC(=O)NN2CCOCC2)cc1`: the concentration for half-maximal inhibition (IC50) in assay [2] stood at 47 nM. In addition, the inhibition in assay [1] worked out at 99%.
As for `CC1c2ccccc2CCN1NC(=O)Oc1ccc(Cl)cc1` (stereo unspecified), the half-maximal inhibitory concentration (IC50) in assay [2] amounted to 32 nM. For the same compound, in assay [1], the inhibition was 91%.
